This is a sample that favours compounds with a hit; in the whole collection about 1.5% have one here.
Platelet DG rel: platelet dense granule release activity; human platelet-rich plasma, SFLLRN dense granule ATP release, luminescence; inhibition, %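 (compounds screened at 7.5 µM in platelet-rich plasma)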; hit rate 0.22% among 300,000; AID 1663;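 active = mean replicate score, as percent of positive control, at or above 50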
VLA-4 inh: inhibition in a human VLA-4 binding assay. P13612. VLA-4 expressing cells, ligand binding flow cytometry. inhibition, % (about 7 µM as worked out from the volumes in the protocol). hit rate 0.2% among 330,000. AID 2557; in the data active = inhibition above about 50%
Myeloid diff 2: myeloid differentiation induction; hit rate 1% among 360,000; AID 624256; calls only at 10 µM; ER-HoxA9 myeloid progenitors, lysozyme-GFP differentiation, flow cytometry;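 active = normalized GFP-positive differentiation at or above the plate's own cutoff, the solvent-only control mean plus 3 SD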;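 note: cells exposed to compound for four days before flow analysis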
SENP1 FRET inh: blocks the human SENP1 SUMO protease catalytic domain; Q9P0U3; recombinant SENP1 catalytic domain, CyPet-SUMO1-YPet FRET cleavage; inhibition, % at 10 µM; hit rate 0.21% among 360,000;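 active = inhibition at least 30% at 10 µM, raw YFP signal under a set limit, fluorescence ratio 0.5 to 1.5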;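 note: 0% = enzyme with DMSO and 100% = no enzyme wells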
Target sequence (Q9P0U3 419-644 limits assumed): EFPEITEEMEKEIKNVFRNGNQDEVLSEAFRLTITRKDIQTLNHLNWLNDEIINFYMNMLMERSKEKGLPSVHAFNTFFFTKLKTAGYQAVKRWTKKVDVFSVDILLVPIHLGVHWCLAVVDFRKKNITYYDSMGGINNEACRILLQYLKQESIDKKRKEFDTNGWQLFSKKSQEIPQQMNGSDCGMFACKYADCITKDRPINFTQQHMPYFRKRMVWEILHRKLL
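Test system: hSENP1 catalytic domain, recombinant; Amount: 20 pM final SENP1 enzyme; Medium: Tris pH 8 buffer plus EDTA, NaCl, BME, BSA, NP40, catalase; Schedule: 50 min enzyme reaction, room temperature, light-protected; Technique: FRET fluorescence in CFP and YFP emission channels; Controls: no-enzyme wells low, DMSO-plus-enzyme wells high control.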
VLA-4 allo CP: confirmation of allosteric modulators of human VLA-4 integrin; shares compounds with VLA-4 inh; U937 cells, HUTS-21 LIBS mAb binding, flow cytometry; LDV ligand present at threefold Kd; inhibition, % at 6.7 µM; hit rate 2% among 1,300; in the data active = inhibition above about 40%;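 note: 0% = ligand without compound and 100% = no ligand background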
* hit, by the source's call.

How did CCN(CC)CCOCCOC(=O)C1(c2ccccc2)CCCC1 do in these assays?
Platelet DG rel: -2; VLA-4 inh: 57*; Myeloid diff 2: inactive; SENP1 FRET inh: 3; VLA-4 allo CP: 2

What do the screens show for `COc1ccc(CC(N)c2csc(Nc3cc(NCCCO)ncn3)n2)cc1` (stereo not given)?
Myeloid diff 2: active; SENP1 FRET inh: -11

What do the screens show for `Cn1c(=O)c2c(nc(NCc3cccnc3)n2Cc2cccc(C(F)(F)F)c2)n(C)c1=O`?
Platelet DG rel: 24; VLA-4 inh: -7; Myeloid diff 2: inactive; SENP1 FRET inh: 1

What do the screens show for `COc1ccc(C(=O)N2CCCC(c3cc(C(=O)NCc4ccc(F)cc4)no3)C2)cc1` (stereo not given)?
Myeloid diff 2: inactive; SENP1 FRET inh: 3

How did Cc1ccc[n+](CC(=O)c2ccccc2)c1 do in these assays?
Platelet DG rel: -9; VLA-4 inh: 1

Results for NC(=O)c1ccccc1NC(=O)c1cc(S(=O)(=O)N2CCCCC2)ccc1N1CCOCC1 ?
VLA-4 inh: 6; Myeloid diff 2: inactive; SENP1 FRET inh: 1; VLA-4 allo CP: -4

Results for COc1ccc(OCC(=O)Nc2nccs2)cc1 ?
Platelet DG rel: 22; VLA-4 inh: 16; Myeloid diff 2: inactive; SENP1 FRET inh: 0

Results for CC(C)NC(=O)C1CC(=O)N(CCc2ccc(F)cc2)C1 (stereo not given) ?
Myeloid diff 2: inactive; SENP1 FRET inh: 4

Results for CSc1ccc(S(=O)(=O)NCCCOC(C)C)cc1 ?
Platelet DG rel: 7; VLA-4 inh: 20; Myeloid diff 2: inactive; SENP1 FRET inh: 3

Results for COc1ccc(S(=O)(=O)N2CCCOC2CNC(=O)C(=O)NCCc2ccco2)cc1C (stereo not given) ?
Platelet DG rel: -7; VLA-4 inh: 7; Myeloid diff 2: inactive; SENP1 FRET inh: -2

How did O=C(Cn1cccc1C(=O)c1ccccc1)NCc1ccccc1 do in these assays?
Platelet DG rel: -2; VLA-4 inh: 21; Myeloid diff 2: inactive; SENP1 FRET inh: 2

How did O=C(/C=C/c1cc[n+](CC(=O)c2ccc3cccc4c3c2CC4)cc1)c1ccc2cccc3c2c1CC3 do in these assays?
Platelet DG rel: 1; VLA-4 inh: -8; Myeloid diff 2: active; SENP1 FRET inh: -35

What do the screens show for `COc1cc2c(C#N)c(N3CCCCC3)nc(N)c2c(N)n1`?
Platelet DG rel: 3; VLA-4 inh: -2; Myeloid diff 2: inactive; SENP1 FRET inh: 8

Results for COc1cc2c(cc1OC)/C(=C/C#N)NC(C)(C)C2 ?
Platelet DG rel: 6; VLA-4 inh: -4; Myeloid diff 2: inactive; SENP1 FRET inh: 13

What do the screens show for `CN(C)CCCN1C(=O)c2cccc3c(Br)ccc(c23)C1=O`?
Platelet DG rel: 3; VLA-4 inh: -20; Myeloid diff 2: inactive; SENP1 FRET inh: -26

Results for Cc1cccc(C)c1OCc1nnc(SCC(=O)Nc2ccc(N3CCOCC3)cc2)o1 ?
Platelet DG rel: -2; VLA-4 inh: 5; Myeloid diff 2: inactive; SENP1 FRET inh: 1

What do the screens show for `Fc1ccc(OCc2nc(-c3ccncc3)n[nH]2)cc1`?
Platelet DG rel: -2; VLA-4 inh: 2; Myeloid diff 2: inactive; SENP1 FRET inh: 1

How did Cc1nnc(NC(=O)CSc2ccc3nnc(-c4cccnc4)n3n2)s1 do in these assays?
Platelet DG rel: 0; VLA-4 inh: 54*; VLA-4 allo CP: 3

How did O=C(CN1C(=O)c2cccc([N+](=O)[O-])c2C1=O)N1CCc2ccccc2C1 do in these assays?
Myeloid diff 2: inactive; SENP1 FRET inh: -7

How did Cc1cccc(C(=O)NCCC(=O)NCc2ccccc2Cl)c1 do in these assays?
VLA-4 inh: 0; Myeloid diff 2: inactive; SENP1 FRET inh: 1

Results for Cc1ccc(CNC(=O)c2ccc(F)c(S(=O)(=O)N3CCOCC3)c2)cc1 ?
Myeloid diff 2: inactive; SENP1 FRET inh: 0

What do the screens show for `O=C(NC(c1ccc(Cl)cc1)c1cnccn1)C1CCN(Cc2cccc(C(F)(F)F)c2)CC1` (stereo not given)?
Myeloid diff 2: inactive; SENP1 FRET inh: -6

High-throughput results deposited in PubChem by several laboratories.
